{"source": "ChEMBL document CHEMBL2086284", "about": "“(Z)-1-aryl-3-arylamino-2-propen-1-ones, highly active stimulators of tubulin polymerization: synthesis, structure-activity relationship (SAR), tubulin polymerization, and cell growth inhibition studies” (J Med Chem, 2012)", "key": {"HeLa [1]": {"tested_on": "HeLa", "test": "Inhibition of cytoplasmic microtubule polymerization in human HeLa cells at 0.5 uM after 18 hrs by FITC-conjugated DAPI staining based fluorescence microscopy", "assay_type": "cell-based", "procedure,_shortened": "(§1)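 HeLa grown on glass coverslips and exposed for 18 h to test agent (0.25 or 0.5 μM), paclitaxel or vincristine (0.005 μM), or DMSO. Cells were fixed in 4% paraformaldehyde, blocked, permeabilised, and stained with FITC anti-α-tubulin (1:400) and then DAPI (0.5 ug/mL). Mitotic spindles or interphase cytoplasmic microtubules were scored by fluorescence microscopy at 100x.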"}, "HeLa [2]": {"tested_on": "HeLa", "test": "Induction of mitotic arrest in human HeLa cells assessed as increase of phosphorylated Bcl2 level at 1 uM after 24 hrs by Western blotting relative to control", "assay_type": "functional"}, "[3]": {"test": "Cytotoxicity against human MES-SA cells after 96 hrs by trypan blue exclusion assay", "assay_type": "functional, cell-based", "procedure,_shortened": "(§2)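 Cells grown in DMEM or RPMI with 10% FBS and penicillin-streptomycin. Seeded at 1.0 × 10^5 cells/mL/well in 6-well dishes; compounds were added 24 h later at various concentrations. Viable cells were counted by trypan blue exclusion from duplicate wells after 96 h of treatment, giving a dose-response endpoint.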"}, "PANC-1": {"tested_on": "PANC-1", "test": "Cytotoxicity against human PANC1 cells after 96 hrs by trypan blue exclusion assay", "assay_type": "functional, cell-based", "conditions": "PANC-1, 96 h", "procedure,_shortened": "as §2"}, "HeLa [4]": {"tested_on": "HeLa", "test": "Induction of mitotic arrest in human HeLa cells assessed as increase of phosphorylated BUBR1 level at 1 uM after 6 hrs by Western blotting relative to control", "assay_type": "functional", "procedure,_shortened": "(§3)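 HeLa treated with 1 μM and harvested at set times. Pellets were frozen, then lysed in HEPES/Triton X-100/NaCl buffer, pH 7.5, with phosphatase and protease inhibitors. Blots were probed sequentially for phospho-histone H3 (Ser10), histone H3, cyclin B1, PLK-1 and BubR1, with GAPDH as loading control. Antibodies: primary 1:1000, secondary 1:10,000. Fold increase is relative to control. N=3.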"}, "DU-145 [5]": {"tested_on": "DU-145", "test": "Cell cycle arrest in human DU145 cells assessed as accumulation at G2/M phase at 2.5 uM by propidium iodide staining based FACS analysis", "assay_type": "functional", "conditions": "TDE = time-dependent effect", "procedure,_shortened": "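DU145 plated at 1.0 × 10^6 cells/dish and dosed 24 h later at 2.5 μM. Floating and trypsinised cells were pooled at 24, 48 and 72 h, fixed in ice-cold 70% ethanol for at least 24 h, stained 30 min at 37 °C with propidium iodide and RNase A, and analysed for DNA content by flow cytometry.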"}, "HeLa [6]": {"tested_on": "HeLa", "test": "Induction of mitotic arrest in human HeLa cells assessed as increase of phosphorylated histone H3 at Ser10 level at 1 uM after 24 hrs by Western blotting relative to control", "assay_type": "functional", "procedure,_shortened": "as §3"}, "HeLa [7]": {"tested_on": "HeLa", "test": "Cytotoxicity against human HeLa cells after 96 hrs by trypan blue exclusion assay", "assay_type": "functional, cell-based", "procedure,_shortened": "as §2"}, "[8]": {"test": "Cytotoxicity against human COLO320 cells after 96 hrs by trypan blue exclusion assay", "assay_type": "functional, cell-based", "conditions": "COLO 320, 96 h", "procedure,_shortened": "as §2"}, "[9]": {"test": "Cytotoxicity against human HTB-126 cells after 96 hrs by trypan blue exclusion assay", "assay_type": "functional, cell-based", "conditions": "HTB126, 96 h", "procedure,_shortened": "as §2"}, "BT-474": {"tested_on": "BT-474", "test": "Cytotoxicity against human BT474 cells expressing estrogen receptor after 96 hrs by trypan blue exclusion assay", "assay_type": "functional, cell-based", "conditions": "BT-474, 96 h", "procedure,_shortened": "as §2"}, "SK-MEL-28": {"tested_on": "SK-MEL-28", "test": "Cytotoxicity against human SK-MEL-28 cells after 96 hrs by trypan blue exclusion assay", "assay_type": "functional, cell-based", "conditions": "SK-MEL-28, 96 h", "procedure,_shortened": "as §2"}, "DU-145 [10]": {"tested_on": "DU-145", "test": "Cytotoxicity against androgen receptor-deficient human DU145 cells after 96 hrs by trypan blue exclusion assay", "assay_type": "functional, cell-based", "conditions": "DU-145, 96 h", "procedure,_shortened": "as §2"}, "Raji": {"tested_on": "Raji", "test": "Cytotoxicity against human Raji cells after 96 hrs by trypan blue exclusion assay", "assay_type": "functional, cell-based", "procedure,_shortened": "as §2"}, "HeLa [11]": {"tested_on": "HeLa", "test": "Induction of mitotic arrest in human HeLa cells assessed as increase of phosphorylated histone H3 at Ser10 level at 1 uM after 6 hrs by Western blotting", "assay_type": "functional, cell-based", "procedure,_shortened": "as §3"}, "SNU-5": {"tested_on": "SNU-5", "test": "Cytotoxicity against human SNU5 cells after 96 hrs by trypan blue exclusion assay", "assay_type": "functional, cell-based", "conditions": "SNU-5, 96 h", "procedure,_shortened": "as §2"}, "A549": {"tested_on": "A549", "test": "Cytotoxicity against human A549 cells after 96 hrs by trypan blue exclusion assay", "assay_type": "functional, cell-based", "conditions": "A549, 96 h", "procedure,_shortened": "as §2"}, "K562": {"tested_on": "K562", "test": "Cytotoxicity against human K562 cells after 96 hrs by trypan blue exclusion assay", "assay_type": "functional, cell-based", "conditions": "K562, 96 h", "procedure,_shortened": "as §2"}, "HeLa [12]": {"tested_on": "HeLa", "test": "Induction of apoptosis in human HeLa cells assessed as cleavage of PARP at 1 uM after 24 hrs by Western blot analysis", "assay_type": "functional, cell-based", "procedure,_shortened": "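HeLa exposed to 1.0 μM for a time course. Lysates were resolved on 10% SDS-PAGE, blotted to nitrocellulose and probed with anti-PARP (primary 1:1000, secondary 1:10,000), with ECL detection. Cleaved PARP was taken as the apoptosis/caspase-3 marker. N=3.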"}, "MIA PaCa-2": {"tested_on": "MIA PaCa-2", "test": "Cytotoxicity against human MIAPaCa2 cells after 96 hrs by trypan blue exclusion assay", "assay_type": "functional, cell-based", "conditions": "MIA PaCa-2, 96 h", "procedure,_shortened": "as §2"}, "HCT-15": {"tested_on": "HCT-15", "test": "Cytotoxicity against human HCT15 cells after 96 hrs by trypan blue exclusion assay", "assay_type": "functional, cell-based", "conditions": "HCT-15, 96 h", "procedure,_shortened": "as §2"}, "NCI-N87": {"tested_on": "NCI-N87", "test": "Cytotoxicity against human NCI-N87 cells after 96 hrs by trypan blue exclusion assay", "assay_type": "functional, cell-based", "conditions": "NCI-N87, 96 h", "procedure,_shortened": "as §2"}, "BT-20": {"tested_on": "BT-20", "test": "Cytotoxicity against estrogen receptor-deficient human BT20 cells after 96 hrs by trypan blue exclusion assay", "assay_type": "functional, cell-based", "conditions": "BT-20, 96 h", "procedure,_shortened": "as §2"}, "MCF7": {"tested_on": "MCF7", "test": "Cytotoxicity against human MCF7 cells expressing estrogen receptor after 96 hrs by trypan blue exclusion assay", "assay_type": "functional, cell-based", "conditions": "MCF7, 96 h", "procedure,_shortened": "as §2"}, "HeLa [13]": {"tested_on": "HeLa", "test": "Induction of mitotic arrest in human HeLa cells assessed as unbound chromosome outside metaphase plate at 0.25 uM after 18 hrs by FITC-conjugated DAPI staining based fluorescence microscopy", "assay_type": "functional, cell-based", "procedure,_shortened": "as §1"}, "HeLa [14]": {"tested_on": "HeLa", "test": "Induction of mitotic arrest in human HeLa cells assessed as increase of phosphorylated PLK1 level at 1 uM after 6 hrs by Western blotting relative to control", "assay_type": "functional", "procedure,_shortened": "as §3"}, "DU-145 [15]": {"tested_on": "DU-145", "test": "Cell cycle arrest in human DU145 cells assessed as accumulation at G2/M phase after 24 hrs using propidium iodide staining by FACS analysis", "assay_type": "functional, cell-based", "procedure,_shortened": "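DU145 plated at 1.0 × 10^6 cells per dish, treated 24 h later for 24 h across a range of concentrations. Cells were fixed in ice-cold 70% ethanol, stained with propidium iodide plus RNase A for 30 min at 37 °C, and DNA content was read by flow cytometry. Phases: G1 (2N), S (>2N<4N), G2/M (4N). N=3.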"}, "SK-BR-3": {"tested_on": "SK-BR-3", "test": "Cytotoxicity against estrogen receptor-deficient human SKBR3 cells after 96 hrs by trypan blue exclusion assay", "assay_type": "functional, cell-based", "conditions": "SK-BR-3, 96 h", "procedure,_shortened": "as §2"}, "Caco-2": {"tested_on": "Caco-2", "test": "Cytotoxicity against human Caco2 cells after 96 hrs by trypan blue exclusion assay", "assay_type": "functional, cell-based", "conditions": "Caco-2, 96 h", "procedure,_shortened": "as §2"}, "[16]": {"test": "Cytotoxicity against human MESSA/DX5 cells after 96 hrs by trypan blue exclusion assay", "assay_type": "functional, cell-based", "conditions": "MES-SA/Dx5, 96 h", "procedure,_shortened": "as §2"}, "HeLa [17]": {"tested_on": "HeLa", "test": "Induction of mitotic arrest in human HeLa cells assessed as dispersed chromosome spread with three or more tubulin bundles at 0.5 uM after 18 hrs by FITC-conjugated DAPI staining based fluorescence microscopy", "assay_type": "functional, cell-based", "procedure,_shortened": "as §1"}, "HeLa [18]": {"tested_on": "HeLa", "test": "Induction of mitotic arrest in human HeLa cells assessed as increase of phosphorylated cyclin B1 level at 1 uM after 6 hrs by Western blotting relative to control", "assay_type": "functional", "procedure,_shortened": "as §3"}}, "note": "Active and inactive are the calls of the source. The calls are words filed in the database; no cut-off is given here."}
{"compound": "COc1ccc(N/C=C\\C(=O)c2cc(OC)c(OC)c(OC)c2Br)cc1O", "values": [{"measurement": "inhibition", "setting": "HeLa [1]", "result": "inactive"}, {"measurement": "fold change (FC)", "setting": "HeLa [2]", "result": 88}, {"measurement": "IC50", "setting": "[3]", "result": 250, "unit": "nM"}, {"measurement": "IC50", "setting": "PANC-1", "result": 200, "unit": "nM"}, {"measurement": "fold change (FC)", "setting": "HeLa [4]", "result": 2.95}, {"measurement": "Activity", "setting": "DU-145 [5]", "result": "tde"}, {"measurement": "fold change (FC)", "setting": "HeLa [6]", "result": 121}, {"measurement": "IC50", "setting": "HeLa [7]", "result": 200, "unit": "nM"}, {"measurement": "IC50", "setting": "[8]", "result": 150, "unit": "nM"}, {"measurement": "IC50", "setting": "[9]", "result": 100, "unit": "nM"}, {"measurement": "IC50", "setting": "BT-474", "result": 100, "unit": "nM"}, {"measurement": "IC50", "setting": "SK-MEL-28", "result": 200, "unit": "nM"}, {"measurement": "IC50", "setting": "DU-145 [10]", "result": 60, "unit": "nM"}, {"measurement": "IC50", "setting": "Raji", "result": 200, "unit": "nM"}, {"measurement": "Activity", "setting": "HeLa [11]", "result": "Active"}, {"measurement": "IC50", "setting": "SNU-5", "result": 250, "unit": "nM"}, {"measurement": "IC50", "setting": "A549", "result": 900, "unit": "nM"}, {"measurement": "IC50", "setting": "K562", "result": 100, "unit": "nM"}, {"measurement": "Activity", "setting": "HeLa [12]", "result": "Active"}, {"measurement": "IC50", "setting": "MIA PaCa-2", "result": 800, "unit": "nM"}, {"measurement": "IC50", "setting": "HCT-15", "result": 40, "unit": "nM"}, {"measurement": "IC50", "setting": "NCI-N87", "result": 300, "unit": "nM"}, {"measurement": "IC50", "setting": "BT-20", "result": 750, "unit": "nM"}, {"measurement": "IC50", "setting": "MCF7", "result": 400, "unit": "nM"}, {"measurement": "Activity", "setting": "HeLa [13]", "result": "Active"}, {"measurement": "fold change (FC)", "setting": "HeLa [14]", "result": 2.5}, {"measurement": "Activity", "setting": "DU-145 [15]", "result": "Dose-dependent effect"}, {"measurement": "IC50", "setting": "SK-BR-3", "result": 300, "unit": "nM"}, {"measurement": "IC50", "setting": "Caco-2", "result": 250, "unit": "nM"}, {"measurement": "IC50", "setting": "[16]", "result": 500, "unit": "nM"}, {"measurement": "Activity", "setting": "HeLa [17]", "result": "Active"}, {"measurement": "fold change (FC)", "setting": "HeLa [18]", "result": 2.5}]}
